Reference: paper PMC8212709 (Clinical and Translational Science, 2021)

Columns and labels:
[1] = test system: FcεRI‐mediated activation of basophils; test: Basophil activation test; format: in vivo, human
BTK = BTK (Homo sapiens, UniProt Q06187); test: BTK occupancy assay in whole blood cell lysates; format: in vivo
How it was run: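 Healthy subjects in SRD cohorts 1–4 (6 test compound, 2 placebo per cohort) took a single oral dose (0.1 mg starting dose, given as solution) or placebo while fasted. Unoccupied BTK in whole-blood cell lysates was captured by a biotin-modified covalent probe of the test compound. Occupancy was computed per postdose time up to 96 h as 100 − [100 × (BTK concentration ÷ predose BTK concentration)].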

[2] = Plasma pharmacokinetics of TAK‐020; format: in vivo, human (healthy subjects); conditions: for half-life / Tmax: human, plasma
How it was run: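 In the MRD part, healthy subjects took oral test compound q.d. (3.75–60 mg) or placebo, with sampling on days 1 and 9. Plasma levels were measured by validated HPLC-MS/MS (LLOQ 0.10 ng/mL). Noncompartmental parameters used actual sampling times, with geometric mean and %CV for Cmax and AUC. Accumulation ratios were based on Cmax and AUC24, plus the LS-mean ratio AUC24 (day 9):AUC∞ (day 1).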

[3] = nonclinical studies, oral solution; no reference given; cited from earlier work
[4] = test system: rat collagen‐induced arthritis model; conditions: nonclinical, no reference given; cited from earlier work
[5] = rat, most sensitive toxicological species; nonclinical, no reference given; cited from earlier work
[6] = rats, nonclinical, no reference given, cited from earlier work

Chain of BTK (Q06187 whole entry): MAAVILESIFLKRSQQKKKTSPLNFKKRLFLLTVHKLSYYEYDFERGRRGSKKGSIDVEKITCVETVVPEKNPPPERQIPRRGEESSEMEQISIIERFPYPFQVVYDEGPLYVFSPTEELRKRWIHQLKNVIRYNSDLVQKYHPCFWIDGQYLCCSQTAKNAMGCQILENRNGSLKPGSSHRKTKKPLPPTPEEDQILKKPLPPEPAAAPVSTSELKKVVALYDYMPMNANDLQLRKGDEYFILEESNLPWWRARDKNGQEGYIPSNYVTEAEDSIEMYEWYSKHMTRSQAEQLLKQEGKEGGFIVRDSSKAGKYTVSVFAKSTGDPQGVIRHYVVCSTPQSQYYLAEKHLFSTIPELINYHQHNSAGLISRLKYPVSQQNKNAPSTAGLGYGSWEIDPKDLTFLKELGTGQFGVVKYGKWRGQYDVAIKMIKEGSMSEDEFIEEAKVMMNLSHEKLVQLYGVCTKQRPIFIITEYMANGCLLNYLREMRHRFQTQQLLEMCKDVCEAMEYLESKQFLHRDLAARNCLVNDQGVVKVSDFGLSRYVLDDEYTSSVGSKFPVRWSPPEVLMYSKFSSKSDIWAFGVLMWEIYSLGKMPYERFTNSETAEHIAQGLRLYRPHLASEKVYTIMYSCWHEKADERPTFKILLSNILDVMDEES

C=CC(=O)N1CC[C@H](Oc2nc(-c3n[nH]c(=O)[nH]3)cc3ccccc23)C1 [TAK‐020]
reduction from baseline in the %CD63‐positive basophils ([1]; MRD, day 9 after q.d. administration, doses ≥3.75 mg (3.75 to 60 mg)): > 80% | reduction in the %CD63‐positive basophils sustained throughout the entire dosing interval (predose to 24 hours postdose) ([1]; MRD, ≥ 45‐mg doses, after multiple dosing for 9 days): ≥ 80% | reduction in the %CD63‐positive basophils ([1]; SRD, 0.1‐mg and 0.5‐mg dose groups): essentially no reduction | time to return to baseline basophil activity postdose ([1]; SRD, single doses ≥ 4.4 mg): 36 to 72 h | reduction from baseline of FcεRI‐mediated activation of basophils (%CD63‐positive basophils) ([1]; SRD, single doses ≥ 4.4 mg (4.4–105 mg)): > 80% | duration of BTK occupancy > 70% (BTK; SRD, 2.5‐mg and 4.4‐mg doses, longest duration investigated): > 96 h | BTK occupancy, maximum and sustained (BTK; SRD, single doses ≥ 2.5 mg (2.5‐mg and 4.4‐mg), blood): > 70% | duration of > 80% BTK occupancy (BTK; single doses of 2.5 and 4.4 mg, postdose): 72 h | BTK occupancy (%) of TAK‐020 binding sites (BTK; single doses of 2.5 and 4.4 mg, up to 72 hours postdose): > 80% | duration of BTK saturation (BTK; single doses ≥2.5 mg): > 24 h | least‐squares means ratio of AUC24 (day 9):AUC∞ (day 1) ([2]; MRD): near unity | accumulation ratio based on AUC24 (Rac(AUC24)), geometric mean ([2]; MRD 3.75 to 60 mg q.d.): near unity | accumulation ratio based on Cmax (Rac(Cmax)), geometric mean ([2]; MRD 3.75 to 60 mg q.d.): near unity | steady‐state systemic exposure (mean dose‐normalized Cmax and AUC24) vs dose ([2]; MRD, days 1 and 9): dose‐proportional manner up to 60 mg | half-life ([2]; oral, 3.75 mg, mean t1/2z, MRD, 3.75‐mg dose, day 1): 2.59 h | half-life ([2]; oral, 3.75 mg, mean t1/2z, MRD, 3.75‐mg dose, day 9 after q.d. dosing): 2.15 h | half-life ([2]; oral, 60 mg, mean t1/2z, MRD, 60‐mg dose, day 1): 6.3 h | half-life ([2]; oral, 60 mg, mean t1/2z, MRD, 60‐mg dose, day 9 after q.d. dosing): 5.46 h | half-life ([2]; oral, half‐life, doses ≥ 2.5 mg (abstract)): 3 to 9 h | half-life ([2]; oral, mean half‐life in plasma, q.d. dosing): 2 to 6 h | Tmax ([2]; oral, median Tmax, MRD 3.75 to 60 mg, after a single dose on day 1): 0.5 to 0.75 h | Tmax ([2]; oral, median Tmax, MRD 3.75 to 60 mg, day 9 after q.d. dosing): 0.75 to 1 h | Tmax ([2]; po, median time to maximum plasma concentration (Tmax), single and multiple doses (abstract)): 0.75 to 1 h | time of peak plasma concentrations postdose [3]: ≤ 2 h | median effective dose [4]: 0.31 mg/kg per day | no observed adverse effect level exposure limit (total AUC) [5]: 63 ng·h/mL | terminal disposition phase elimination half‐life (t1/2z) ([6]; after oral administration): 4.4 to 7.3 h | oral bioavailability [6]: 13.2%
